According to ChEMBL document CHEMBL3351332 (J Med Chem, 2014):

Legend:
Cannabinoid receptor 2 [1] = biological target: T1, Cannabinoid receptor 2 (Homo sapiens, UniProt P34972); test: Antagonist activity at human CB2 receptor stably expressed in CHO-RD-HGA16 cells assessed as inhibition of CP55,940-induced calcium mobilization at 10000 nM after 15 mins by FLIPR assay; type: functional, cell-based
Cannabinoid receptor 1 [2] = biological target: T2, Cannabinoid receptor 1 (Homo sapiens, UniProt P21554); test: Antagonist activity at human CB1 receptor stably expressed in RD-HGA16 cells assessed as inhibition of CP55,940-induced calcium mobilization after 15 mins by FLIPR assay; type: functional, cell-based
T2 sequence (P21554 whole entry): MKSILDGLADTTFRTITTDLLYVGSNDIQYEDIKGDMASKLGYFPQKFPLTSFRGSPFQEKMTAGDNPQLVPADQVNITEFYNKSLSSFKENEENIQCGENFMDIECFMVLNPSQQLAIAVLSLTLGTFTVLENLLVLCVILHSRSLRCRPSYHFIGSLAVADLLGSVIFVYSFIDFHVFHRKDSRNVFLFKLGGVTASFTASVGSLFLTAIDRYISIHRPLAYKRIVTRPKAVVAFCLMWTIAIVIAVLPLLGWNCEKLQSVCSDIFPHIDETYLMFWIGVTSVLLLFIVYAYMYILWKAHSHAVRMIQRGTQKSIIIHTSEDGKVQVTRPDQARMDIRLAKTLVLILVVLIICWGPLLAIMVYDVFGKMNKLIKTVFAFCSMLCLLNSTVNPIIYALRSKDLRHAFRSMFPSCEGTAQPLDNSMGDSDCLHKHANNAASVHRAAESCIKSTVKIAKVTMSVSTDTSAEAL

Cannabinoid receptor 1 [3] = biological target: T2, Cannabinoid receptor 1; test: Agonist activity at human CB1 receptor stably expressed in RD-HGA16 cells assessed as calcium mobilization at 10000 nM after 15 mins by FLIPR assay relative to CP55,940; type: functional, cell-based
In short: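 Cells plated at 25 000/well the day before in Ham's F12 with 10% FBS, then loaded 45 min at 37 °C with Calcium 5 dye in HBSS/20 mM HEPES/2.5 mM probenecid, pH 7.4. Vehicle pretreatment for 15 min at 37 °C; test compound added on-line, fluorescence read every 1 s over 90 s.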

Cannabinoid receptor 2 [4] = biological target: T1, Cannabinoid receptor 2; test: Antagonist activity at human CB2 receptor stably expressed in CHO-RD-HGA16 cells assessed as inhibition of CP55,940-induced calcium mobilization after 15 mins by FLIPR assay; type: functional, cell-based
Cannabinoid receptor 1 [5] = biological target: T2, Cannabinoid receptor 1; test: Allosteric modulation at human CB1 receptor stably expressed in RD-HGA16 cells assessed as inhibition of CP55,940-induced calcium mobilization after 15 mins by FLIPR assay; type: functional, cell-based
In short: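 Cells plated the day before at 25 000/well and loaded 45 min at 37 °C with Calcium 5 dye in HBSS/20 mM HEPES/2.5 mM probenecid, pH 7.4. Fluorescence was read every 1 s for 90 s.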

Cannabinoid receptor 1 [6] = biological target: T2, Cannabinoid receptor 1; test: Displacement of [3H]CP55,940 from human CB1 receptor expressed in HEK293 cells after 1 hr by scintillation counting; type: cell-based
Cannabinoid receptor 1 [7] = biological target: T2, Cannabinoid receptor 1; test: Displacement of [3H]CP55,940 from human CB1 receptor expressed in HEK293 cells after 1 hr by scintillation counting relative to control; type: cell-based

T1 sequence (P34972 whole entry): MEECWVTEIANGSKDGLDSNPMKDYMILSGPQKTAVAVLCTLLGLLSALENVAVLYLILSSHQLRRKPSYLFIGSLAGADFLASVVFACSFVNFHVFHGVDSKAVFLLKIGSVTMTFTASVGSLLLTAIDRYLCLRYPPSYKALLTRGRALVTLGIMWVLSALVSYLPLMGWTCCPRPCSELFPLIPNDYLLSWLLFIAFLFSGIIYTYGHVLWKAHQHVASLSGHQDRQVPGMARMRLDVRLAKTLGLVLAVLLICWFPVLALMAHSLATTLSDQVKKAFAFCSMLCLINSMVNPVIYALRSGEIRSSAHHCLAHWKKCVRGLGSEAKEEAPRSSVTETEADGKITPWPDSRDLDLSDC

Row | Compound | inhibition (Cannabinoid receptor 2 [1]) [%] | IC50 (Cannabinoid receptor 1 [2]) [µM] | Activity (Cannabinoid receptor 1 [3]) [%] | IC50 (Cannabinoid receptor 2 [4]) [µM] | Activity (Cannabinoid receptor 1 [5]) | EC50 (Cannabinoid receptor 1 [6]) [µM] | Emax (Cannabinoid receptor 1 [7]) [%] | inhibition (Cannabinoid receptor 1 [2])
1 | CCN(C)c1cccc(-c2cccc(NC(=O)Nc3ccc(Cl)cc3)c2)n1 | < 35 | 0.0537 | < 15 | – | – | – | – | –
2 | COc1cc(NC(=O)Nc2cccc(-c3cccc(N4CCCC4)n3)c2)cc(OC)c1OC | – | > 10 | < 15 | > 10 | – | – | – | –
3 | CCCCN(C)c1cccc(-c2cccc(NC(=O)Nc3ccc(Cl)cc3)c2)n1 | < 35 | 0.104 | 22.1 | – | – | – | – | –
4 | N#Cc1ccc(NC(=O)Nc2cccc(-c3cccc(N4CCCC4)n3)c2)cc1 | – | 0.033 | 30 | > 10 | Dose-dependent effect | 0.0552 | 172 | –
5 | CC(C)c1ccccc1NC(=O)Nc1cccc(-c2cccc(N3CCCC3)n2)c1 | < 35 | > 10 | < 15 | – | – | – | – | –
6 | CCCN(CCC)c1cccc(-c2cccc(NC(=O)Nc3ccc(Cl)cc3)c2)n1 | < 35 | 0.372 | 29 | – | – | – | – | –
7 | O=C(Nc1cccc(-c2cccc(N3CCCC3)n2)c1)Nc1cccc2ccccc12 | < 35 | > 10 | < 15 | – | – | – | – | –
8 | CCCCN(CCCC)c1cccc(-c2cccc(NC(=O)Nc3ccc(Cl)cc3)c2)n1 | < 35 | 0.693 | < 15 | – | – | – | – | –
9 | CCCCNc1cccc(-c2cccc(NC(=O)Nc3ccc(Cl)cc3)c2)n1 | < 35 | 0.093 | 26.5 | – | – | 1.52 | 161 | –
10 | O=C(Nc1ccc(F)cc1)Nc1cccc(-c2cccc(N3CCCC3)n2)c1 | < 35 | 0.032 | 23.2 | – | – | 0.207 | 172 | –
11 | CN(C)c1ccc(NC(=O)Nc2cccc(-c3cccc(N4CCCC4)n3)c2)cc1 | < 35 | 1.64 | < 15 | – | – | – | – | –
12 | COc1ccc(NC(=O)Nc2cccc(-c3cccc(N4CCCC4)n3)c2)cc1 | < 35 | 0.189 | < 15 | – | – | – | – | –
13 | O=C(Nc1ccc(Br)cc1)Nc1cccc(-c2cccc(N3CCCC3)n2)c1 | < 35 | 0.098 | < 15 | – | – | – | – | –
14 | O=C(Nc1cccc(-c2cccc(N3CCCC3)n2)c1)Nc1ccc(Cl)c(Cl)c1 | – | 0.161 | < 15 | > 10 | – | – | – | –
15 | CCNc1cccc(-c2cccc(NC(=O)Nc3ccc(Cl)cc3)c2)n1 | < 35 | 0.181 | < 15 | – | – | – | – | –
16 | CCCCCCNc1cccc(-c2cccc(NC(=O)Nc3ccc(Cl)cc3)c2)n1 | < 35 | 1.36 | < 15 | – | – | – | – | –
17 | Cc1cc(C)cc(NC(=O)Nc2cccc(-c3cccc(N4CCCC4)n3)c2)c1 | < 35 | 1.88 | < 15 | – | – | – | – | –
18 | Cc1ccc(NC(=O)Nc2cccc(-c3cccc(N4CCCC4)n3)c2)cc1 | < 35 | 0.203 | < 15 | – | – | – | – | –
19 | O=C(Nc1ccc(Cl)cc1)Nc1cccc(-c2cccc(N3CCCCC3)n2)c1 | – | 0.095 | 35 | > 10 | – | – | 132 | –

Row | Compound | inhibition (Cannabinoid receptor 2 [1]) [%] | IC50 (Cannabinoid receptor 1 [2]) [µM] | Activity (Cannabinoid receptor 1 [3]) [%] | IC50 (Cannabinoid receptor 2 [4]) [µM] | Activity (Cannabinoid receptor 1 [5]) | EC50 (Cannabinoid receptor 1 [6]) [µM] | Emax (Cannabinoid receptor 1 [7]) [%] | inhibition (Cannabinoid receptor 1 [2])
20 | O=C(Nc1cc(Cl)cc(Cl)c1)Nc1cccc(-c2cccc(N3CCCC3)n2)c1 | – | 0.716 | 22.2 | > 10 | – | – | – | –
21 | Cc1cccc(C)c1NC(=O)Nc1cccc(-c2cccc(N3CCCC3)n2)c1 | < 35 | > 10 | < 15 | – | – | – | – | –
22 | CCc1c(C(=O)NCCc2ccc(N3CCCCC3)cc2)[nH]c2ccc(Cl)cc12 | – | – | – | – | – | – | – | Dose-dependent effect
23 | CCCN(C)c1cccc(-c2cccc(NC(=O)Nc3ccc(Cl)cc3)c2)n1 | < 35 | 0.156 | < 15 | – | – | – | – | –
24 | CN(C)c1cccc(-c2cccc(NC(=O)Nc3ccc(Cl)cc3)c2)n1 | < 35 | 0.0274 | < 15 | – | Dose-dependent effect | 0.663 | 184 | –
25 | O=C(Nc1cccc(Cl)c1)Nc1cccc(-c2cccc(N3CCCC3)n2)c1 | < 35 | 0.228 | 19.6 | – | – | – | – | –
26 | CC(=O)Nc1cccc(-c2cccc(NC(=O)Nc3ccc(Cl)cc3)c2)n1 | – | 0.251 | 47 | 5.12 | – | – | – | –
27 | CCc1ccccc1NC(=O)Nc1cccc(-c2cccc(N3CCCC3)n2)c1 | < 35 | > 10 | < 15 | – | – | – | – | –
28 | O=C(Nc1ccc(Cl)nc1)Nc1cccc(-c2cccc(N3CCCC3)n2)c1 | < 35 | 0.135 | < 15 | – | – | 0.408 | 196 | –
29 | CCCNc1cccc(-c2cccc(NC(=O)Nc3ccc(Cl)cc3)c2)n1 | < 35 | 0.311 | 19.6 | – | – | – | – | –
30 | O=C(Nc1ccc([N+](=O)[O-])cc1)Nc1cccc(-c2cccc(N3CCCC3)n2)c1 | < 35 | 0.1 | 27.9 | – | – | – | – | –
31 | CCCCCNc1cccc(-c2cccc(NC(=O)Nc3ccc(Cl)cc3)c2)n1 | < 35 | 0.867 | < 15 | – | – | – | – | –
32 | O=C(Nc1cccc(-c2cccc(N3CCCC3)n2)c1)Nc1ccc2c(c1)OCO2 | < 35 | 0.312 | < 15 | – | – | – | – | –
33 | O=C(Nc1ccc(Cl)cc1)Nc1cccc(-c2cccc(N3CCCC3)n2)c1 | – | – | 28.2 | > 10 | – | – | 174 | Dose-dependent effect
34 | O=C(Nc1ccccc1)Nc1cccc(-c2cccc(N3CCCC3)n2)c1 | < 35 | 0.166 | < 15 | – | – | – | – | –
35 | O=C(Nc1cccc(-c2cccc(N3CCCC3)n2)c1)Nc1ccc2ccccc2c1 | < 35 | 0.888 | < 15 | – | – | – | – | –
36 | O=C(Nc1ccc(Cl)cc1)Nc1cccc(-c2cccc(NC3CCCC3)n2)c1 | – | 0.501 | 35 | > 10 | – | – | – | –
37 | CNc1cccc(-c2cccc(NC(=O)Nc3ccc(Cl)cc3)c2)n1 | < 35 | 0.317 | < 15 | – | – | – | – | –
38 | CCN(CC)c1cccc(-c2cccc(NC(=O)Nc3ccc(Cl)cc3)c2)n1 | < 35 | 0.125 | < 15 | – | – | – | – | –
